Laboratory results as given in ChEMBL document CHEMBL1152825, “Pseudomonas aeruginosa may accumulate drug resistance mechanisms without losing its ability to cause bloodstream infections” (2007).
In brackets after ≈: the same amount, converted by molar mass.

Tests used:
Type in all cases: functional
[1] = tested on: Pseudomonas aeruginosa; test: Antibacterial activity against Pseudomonas aeruginosa clinical isolates assessed as resistant rate by macrodilution technique
[2] = tested on: Pseudomonas aeruginosa; test: Antibacterial activity against Pseudomonas aeruginosa clinical isolate by macrodilution technique
[3] = tested on: Pseudomonas aeruginosa; test: Antibacterial activity against wild type Pseudomonas aeruginosa PAO1 by macrodilution technique
How it was run: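 Wild-type reference strain PAO1. MIC by agar macrodilution on Mueller-Hinton agar with calibrated divalent cations. It served as the baseline for defining a ≥fourfold MIC increase in clinical isolates, and as the expression reference in RT-PCR.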

[4] = tested on: Pseudomonas aeruginosa; test: Antibacterial activity against wild type Pseudomonas aeruginosa isolate by macrodilution technique
How it was run: (§1)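 MICs by agar macrodilution on Mueller-Hinton agar with calibrated divalent cations. Isolates were graded susceptible, intermediate or resistant by CLSI breakpoints. Resistance was defined as a ≥fourfold MIC rise over reference strain PAO1. Resistance mechanisms were assigned by RT-PCR (PAO1-derived overexpressing mutants as controls) and gene complementation.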

[5] = tested on: Pseudomonas aeruginosa; test: Antibacterial activity against aminoglycoside-resistant Pseudomonas aeruginosa isolate expressing MexXY-OprM pump by macrodilution technique
How it was run: as §1, with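 “Bloodstream P. aeruginosa isolates from patients in six French teaching hospitals (1999–2004). MICs” for “MICs”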

[6] = tested on: Pseudomonas aeruginosa; test: Antibacterial activity against MexXY-OprM pump-independent aminoglycoside-resistant Pseudomonas aeruginosa isolate by macrodilution technique
How it was run: as §1, with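 “Bloodstream P. aeruginosa isolates from patients in six French teaching hospitals (1999–2004). MICs” for “MICs”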

[7] = tested on: Pseudomonas aeruginosa; test: Antibacterial activity against aminoglycoside-resistant Pseudomonas aeruginosa isolate expressing MexXY-OprM pump, ANT(2'')-1 by macrodilution technique
How it was run: as §1, with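 “Bloodstream P. aeruginosa isolates from patients in six French teaching hospitals (1999–2004). MICs” for “MICs”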

[8] = tested on: Pseudomonas aeruginosa; test: Antibacterial activity against aminoglycoside-resistant Pseudomonas aeruginosa isolate expressing MexXY-OprM pump, AAC(6')-1 by macrodilution technique
How it was run: as §1, with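 “Bloodstream P. aeruginosa isolates from patients in six French teaching hospitals (1999–2004). MICs” for “MICs”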

[9] = tested on: Pseudomonas aeruginosa; test: Antibacterial activity against aminoglycoside-resistant Pseudomonas aeruginosa isolate expressing ANT(2'')-1 by macrodilution technique
How it was run: as §1, with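 “Bloodstream P. aeruginosa isolates from patients in six French teaching hospitals (1999–2004). MICs” for “MICs”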

[10] = tested on: Pseudomonas aeruginosa; test: Antibacterial activity against aminoglycoside-resistant Pseudomonas aeruginosa isolate expressing AAC(6')-1, ANT(2'')-1 by macrodilution technique
How it was run: as §1, with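 “Bloodstream P. aeruginosa isolates from patients in six French teaching hospitals (1999–2004). MICs” for “MICs”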

[11] = tested on: Pseudomonas aeruginosa; test: Antibacterial activity against aminoglycoside-resistant Pseudomonas aeruginosa isolate expressing MexXY-OprM pump, AAC(6')-1, ANT(2'')-1 by macrodilution technique
How it was run: as §1, with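 “Bloodstream P. aeruginosa isolates from patients in six French teaching hospitals (1999–2004). MICs” for “MICs”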

[12] = tested on: Pseudomonas aeruginosa; test: Antibacterial activity against aminoglycoside-resistant Pseudomonas aeruginosa isolate expressing MexXY-OprM pump, AAC(3')-1 by macrodilution technique
How it was run: as §1, with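 “Bloodstream P. aeruginosa isolates from patients in six French teaching hospitals (1999–2004). MICs” for “MICs”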

[13] = tested on: Pseudomonas aeruginosa; test: Antibacterial activity against aminoglycoside-resistant Pseudomonas aeruginosa isolate expressing MexXY-OprM pump, AAC(6')-1, AAC(3')-1 by macrodilution technique
How it was run: as §1, with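 “Bloodstream P. aeruginosa isolates from patients in six French teaching hospitals (1999–2004). MICs” for “MICs”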

[14] = tested on: Pseudomonas aeruginosa; test: Antibacterial activity against aminoglycoside-resistant Pseudomonas aeruginosa isolate expressing AAC(6')-1 by macrodilution technique
How it was run: as §1, with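 “Bloodstream P. aeruginosa isolates from patients in six French teaching hospitals (1999–2004). MICs” for “MICs”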

[15] = tested on: Pseudomonas aeruginosa; test: Antibacterial activity against Pseudomonas aeruginosa clinical isolates assessed as susceptible rate by macrodilution technique
[16] = tested on: Pseudomonas aeruginosa; test: Antibacterial activity against beta-lactams resistant Pseudomonas aeruginosa isolate expressing AmpC, MexAB-OprM pump by macrodilution technique
How it was run: as §1, with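 “Bloodstream P. aeruginosa isolates from patients in six French teaching hospitals (1999–2004). MICs” for “MICs”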

[17] = tested on: Pseudomonas aeruginosa; test: Antibacterial activity against beta-lactams resistant Pseudomonas aeruginosa isolate expressing MexAB-OprM pump by macrodilution technique; how it was run: as §1
[18] = tested on: Pseudomonas aeruginosa; test: Antibacterial activity against beta-lactams resistant Pseudomonas aeruginosa isolate expressing MexAB-OprM pump, MexXY-OprM pump by macrodilution technique; how it was run: as §1
[19] = tested on: Pseudomonas aeruginosa; test: Antibacterial activity against beta-lactams resistant Pseudomonas aeruginosa isolate expressing OXA2 by macrodilution technique; how it was run: as §1
[20] = tested on: Pseudomonas aeruginosa; test: Antibacterial activity against beta-lactams resistant Pseudomonas aeruginosa isolate expressing AmpC, MexAB-OprM pump, MexXY-OprM pump by macrodilution technique; how it was run: as §1
[21] = tested on: Pseudomonas aeruginosa; test: Antibacterial activity against beta-lactams resistant Pseudomonas aeruginosa isolate expressing AmpC by macrodilution technique; how it was run: as §1

| Compound | Activity [1] [%] | MIC50 [2] [µg/mL] | MIC90 [2] [µg/mL] | MIC [3] [µg/mL] | MIC [4] [µg/mL] | MIC [5] [µg/mL] | MIC [6] [µg/mL] | MIC [7] [µg/mL] | MIC [8] [µg/mL] | MIC [9] [µg/mL] | MIC [10] [µg/mL] | MIC [11] [µg/mL] | MIC [12] [µg/mL] | MIC [13] [µg/mL] | MIC [14] [µg/mL] | Activity [15] [%] | also measured |
| --- | --- | --- | --- | --- | --- | --- | --- | --- | --- | --- | --- | --- | --- | --- | --- | --- | --- |
| CCN[C@@H]1C[C@H](N)[C@@H](O[C@H]2OC(CN)=CC[C@H]2N)[C@H](O)[C@H]1O[C@H]1OC[C@](C)(O)[C@H](NC)[C@H]1O [NETILMICIN] | 15 | 8 (≈ 16.8 µM) | 32 (≈ 67.3 µM) | 4 (≈ 8.41 µM) | 4 (≈ 8.41 µM) | 16 (≈ 33.6 µM) | 16 (≈ 33.6 µM) | 16 (≈ 33.6 µM) | > 128 | 8 (≈ 16.8 µM) | > 128 | > 128 | 16 (≈ 33.6 µM) | > 128 | > 128 | 56.7 |  |
| CO/N=C(\C(=O)N[C@@H]1C(=O)N2C(C(=O)[O-])=C(C[N+]3(C)CCCC3)CS[C@H]12)c1csc(N)n1 |  |  |  |  |  |  |  |  |  |  |  |  |  |  |  |  | MIC [16]: 8 µg/mL (≈ 16.6 µM); MIC [17]: 8 µg/mL (≈ 16.6 µM); MIC [18]: 8 µg/mL (≈ 16.6 µM); MIC [19]: 2 µg/mL (≈ 4.16 µM); MIC [20]: 8 µg/mL (≈ 16.6 µM); MIC [21]: 8 µg/mL (≈ 16.6 µM) |
| GENTAMICIN | 25 | 4 | 128 | 2 | 4 | 8 | 8 | 128 | 128 | > 128 | 128 | 128 | 128 | 128 | 128 | 53.3 |  |
| NC[C@H]1O[C@H](O[C@H]2[C@H](O)[C@@H](O[C@H]3O[C@H](CO)[C@@H](O)[C@H](N)[C@H]3O)[C@H](N)C[C@@H]2N)[C@H](N)C[C@@H]1O [TOBRAMYCIN] | 21.7 | 1 (≈ 2.14 µM) | > 64 | 0.5 (≈ 1.07 µM) | 1 (≈ 2.14 µM) | 2 (≈ 4.28 µM) | 2 (≈ 4.28 µM) | > 64 | > 64 | 16 (≈ 34.2 µM) | 64 (≈ 137 µM) | 64 (≈ 137 µM) | 2 (≈ 4.28 µM) | > 64 | 32 (≈ 68.4 µM) | 77.5 |  |
| NCC[C@H](O)C(=O)N[C@@H]1C[C@H](N)[C@@H](O[C@H]2O[C@H](CN)[C@@H](O)[C@H](O)[C@H]2O)[C@H](O)[C@H]1O[C@H]1O[C@H](CO)[C@@H](O)[C@H](N)[C@H]1O [AMIKACIN] | 1.7 | 4 (≈ 6.83 µM) | 16 (≈ 27.3 µM) | 4 (≈ 6.83 µM) | 4 (≈ 6.83 µM) | 8 (≈ 13.7 µM) | 8 (≈ 13.7 µM) | 8 (≈ 13.7 µM) | 32 (≈ 54.6 µM) | 4 (≈ 6.83 µM) | 16 (≈ 27.3 µM) | 16 (≈ 27.3 µM) | 8 (≈ 13.7 µM) | 128 (≈ 219 µM) | 16 (≈ 27.3 µM) | 93.3 |  |
